Assays:
[1] = Lipophilicity, log K at 10 uM after 40 mins by HPLC analysis; assay type: physicochemical
Outline: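 Sample at 10^-5 M analysed by reversed-phase C18 HPLC, eluted with CH3OH/H2O 0.7/0.3 at 1 mL/min for 40 min, UV detection at 254.8 nm. Retention time tR recorded; acetone peak taken as t0 (1.591 min). Log K = Log[(tR − t0)/t0].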

A549 = assay: Antiproliferative activity against human A549 cells after 3 days by sulforhodamine B assay; assay type: functional, cell-based; conditions: A549, 72 h
Outline: (§1)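 Freshly trypsinized cells seeded at 5000 per well; compounds added from DMSO-diluted stock at 60, 6, 0.6, 0.06 and 0.006 µM. After 3 days, attached cells were fixed with cold 10% trichloroacetic acid, stained with 0.4% sulforhodamine B, the bound dye solubilized, and absorbance read at 562 nm. IC50 is the concentration reducing cell growth by 50%, averaged from at least three independent determinations.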

PC-3 = assay: Antiproliferative activity against human PC3 cells after 3 days by sulforhodamine B assay; assay type: functional, cell-based; conditions: PC-3, 72 h; outline: as §1
MCF7 = assay: Antiproliferative activity against human MCF7 cells after 3 days by sulforhodamine B assay; assay type: functional, cell-based; conditions: MCF7, 72 h; outline: as §1
KB = assay: Antiproliferative activity against human KB cells after 3 days by sulforhodamine B assay; assay type: functional, cell-based; conditions: 72 h; outline: as §1
[2] = Antiproliferative activity against human KBVIN cells after 3 days by sulforhodamine B assay; assay type: functional, cell-based; conditions: 72 h; outline: as §1
CCRF S-180 [3] = assay: Antitumor activity against mouse S180 cells xenografted in ICR mouse assessed as tumor weight at 1 mg/kg, ip administered 24 hrs after tumor implantation daily for 7 consecutive days measured after 24 hrs of last dose (Rvb=1.602 +/- 0.391 g); assay type: functional; conditions: route intraperitoneal
Mus musculus [4] = assay: Toxicity in ICR mouse xenografted with mouse S180 cells assessed as femur weight at 1 mg/kg, ip administered 24 hrs after tumor implantation daily for 7 consecutive days measured after 24 hrs of last dose (Rvb=0.056 +/- 0.006 g); assay type: organism-based, CCRF S-180; set-up: dose 1 mg/kg, route intraperitoneal; conditions: in vivo
Mus musculus [5] = assay: Neurotoxicity in ICR mouse assessed as occurrence of neurotoxic behavior at 10 to 500 mg/kg, ip measured up to 7 days post dose; assay type: toxicity, organism-based; set-up: dose 10-500 mg/kg, route intraperitoneal; conditions: in vivo, 168 h
Outline: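 Healthy ICR mice, 10–12 weeks old, 12 per group (six male, six female), fasted overnight with water available. Single ip injection of 10, 100 or 500 mg/kg in 0.2 mL 0.9% saline. Monitored continuously up to 7 days for abnormal behavior (tremor, twitch, jumping, tetanus, supination) or death. Sacrificed on day 7; heart, liver and kidneys checked macroscopically.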

Mus musculus [6] = assay: Toxicity in ICR mouse assessed as change in heart weight at 10 to 500 mg/kg, ip measured on day 7 post dose by necroscopy; assay type: organism-based; set-up: dose 10-500 mg/kg, route intraperitoneal; conditions: in vivo
Mus musculus [7] = assay: Toxicity in ICR mouse assessed as change in liver weight at 10 to 500 mg/kg, ip measured on day 7 post dose by necroscopy; assay type: organism-based; set-up: dose 10-500 mg/kg, route intraperitoneal; conditions: in vivo
Mus musculus [8] = assay: Toxicity in ICR mouse assessed as change in kidney weight at 10 to 500 mg/kg, ip measured on day 7 post dose by necroscopy; assay type: organism-based; set-up: dose 10-500 mg/kg, route intraperitoneal; conditions: in vivo
Mus musculus [9] = assay: Toxicity in ICR mouse assessed as mortality up to 500 mg/kg, ip measured after 7 days post dose; assay type: organism-based; set-up: dose 500 mg/kg, route intraperitoneal; conditions: in vivo, 168 h
Outline: (§2)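 ICR mice, 10–12 weeks old, of both sexes (six males and six females, 12 per group), housed at 21 °C and fasted overnight with water available. They received a single ip injection of 10, 100 or 500 mg/kg in 0.2 mL 0.9% saline. Mice were watched continuously for 7 days for neurotoxic behaviour or death, then killed on day 7 and checked macroscopically (heart, liver, kidneys). LD50 was estimated graphically.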

[10] = Toxicity in ip dosed ICR mouse measured after 7 days post dose; assay type: organism-based; conditions: in vivo; outline: as §2
CCRF S-180 [11] = assay: Antitumor activity against mouse S180 cells xenografted in ICR mouse assessed as tumor weight at 0.1 mg/kg, ip administered 24 hrs after tumor implantation daily for 7 consecutive days measured after 24 hrs of last dose (Rvb=1.602 +/- 0.391 g); assay type: functional; conditions: route intraperitoneal
CCRF S-180 [12] = assay: Antitumor activity against mouse S180 cells xenografted in ICR mouse assessed as tumor weight at 0.01 mg/kg, ip administered 24 hrs after tumor implantation daily for 7 consecutive days measured after 24 hrs of last dose (Rvb=1.602 +/- 0.391 g); assay type: functional; conditions: route intraperitoneal
CCRF S-180 [13] = assay: Antitumor activity against mouse S180 cells xenografted in ip dosed ICR mouse assessed as decrease in tumor weight administered 24 hrs after tumor implantation daily for 7 consecutive days measured after 24 hrs of last dose; assay type: functional, organism-based
Mus musculus [14] = assay: Toxicity in ICR mouse xenografted with mouse S180 cells assessed as body weight at 1 mg/kg, ip administered 24 hrs after tumor implantation daily for 7 consecutive days measured after 24 hrs of last dose (Rvb=33.3 +/- 2.32 g); assay type: organism-based, CCRF S-180; set-up: dose 1 mg/kg, route intraperitoneal; conditions: in vivo
Mus musculus [15] = assay: Toxicity in ICR mouse xenografted with mouse S180 cells assessed as heart weight at 1 mg/kg, ip administered 24 hrs after tumor implantation daily for 7 consecutive days measured after 24 hrs of last dose (Rvb=0.17 +/- 0.01 g); assay type: organism-based, CCRF S-180; set-up: dose 1 mg/kg, route intraperitoneal; conditions: in vivo
Mus musculus [16] = assay: Toxicity in ICR mouse xenografted with mouse S180 cells assessed as brain weight at 1 mg/kg, ip administered 24 hrs after tumor implantation daily for 7 consecutive days measured after 24 hrs of last dose (Rvb=0.31 +/- 0.01 g); assay type: organism-based, CCRF S-180; set-up: dose 1 mg/kg, route intraperitoneal; conditions: in vivo
Mus musculus [17] = assay: Toxicity in ICR mouse xenografted with mouse S180 cells assessed as liver weight at 1 mg/kg, ip administered 24 hrs after tumor implantation daily for 7 consecutive days measured after 24 hrs of last dose (Rvb=2.36 +/- 0.20 g); assay type: organism-based, CCRF S-180; set-up: dose 1 mg/kg, route intraperitoneal; conditions: in vivo
Mus musculus [18] = assay: Toxicity in ICR mouse xenografted with mouse S180 cells assessed as spleen weight at 1 mg/kg, ip administered 24 hrs after tumor implantation daily for 7 consecutive days measured after 24 hrs of last dose (Rvb=0.22 +/- 0.04 g); assay type: organism-based, CCRF S-180; set-up: dose 1 mg/kg, route intraperitoneal; conditions: in vivo
Mus musculus [19] = assay: Toxicity in ICR mouse xenografted with mouse S180 cells assessed as kidney weight at 1 mg/kg, ip administered 24 hrs after tumor implantation daily for 7 consecutive days measured after 24 hrs of last dose (Rvb=0.23 +/- 0.02 g); assay type: organism-based, CCRF S-180; set-up: dose 1 mg/kg, route intraperitoneal; conditions: in vivo

| SMILES | log K [1] | IC50 (A549) [µM] | IC50 (PC-3) [µM] | IC50 (MCF7) [µM] | IC50 (KB) [µM] | IC50 [2] [µM] | Activity (CCRF S-180 [3]) [g] | further results |
| --- | --- | --- | --- | --- | --- | --- | --- | --- |
| CCC(C)[C@@H](C(=O)OCc1ccccc1)N1C(=O)[C@@H]2Cc3c([nH]c4ccccc34)CN2C1(C)C (stereo partly specified) | 0.8 | 43.6 | 10.3 | 21.1 | 50.1 | 50.9 | 2.846 |  |
| CC(C)[C@@H](C(=O)OCc1ccccc1)N1C(=O)[C@@H]2Cc3c([nH]c4ccccc34)CN2C1(C)C | 0.73 | 44.9 | 8.47 | 33.7 | 52 | 52.2 | 2.003 |  |
| C[C@@H](C(=O)OCc1ccccc1)N1C(=O)[C@@H]2Cc3c([nH]c4ccccc34)CN2C1(C)C | 0.44 | 59.1 | 48 | 57 | 60.3 | 55.7 | 1.418 |  |
| CC1(C)N2Cc3[nH]c4ccccc4c3C[C@H]2C(=O)N1[C@@H](CC(=O)OCc1ccccc1)C(=O)OCc1ccccc1 | 0.96 | 0.15 | 0.04 | 7.01 | 36.3 | 38.6 | 0.746 | Activity (Mus musculus [4]): 0.057 g; Activity (Mus musculus [5]): Non-toxic; Activity (Mus musculus [6]): Non-toxic; Activity (Mus musculus [7]): Non-toxic; Activity (Mus musculus [8]): Non-toxic; Activity (Mus musculus [9]): Non-toxic; LD50 at 168 h [10]: > 500 mg/kg; Activity (CCRF S-180 [11]): 1.013 g; Activity (CCRF S-180 [12]): 1.305 g; Activity (CCRF S-180 [13]): Dose-dependent effect; Activity (Mus musculus [14]): 33.37 g; Activity (Mus musculus [15]): 0.17 g; Activity (Mus musculus [16]): 0.31 g; Activity (Mus musculus [17]): 2.26 g; Activity (Mus musculus [18]): 0.24 g; Activity (Mus musculus [19]): 0.23 g |
| CC1(C)N(CC(=O)OCc2ccccc2)C(=O)[C@@H]2Cc3c([nH]c4ccccc34)CN21 | 0.32 | 7.92 | 9.98 | 10.4 | 22.5 | 12.2 | 0.916 | Activity (Mus musculus [4]): 0.055 g; Activity (Mus musculus [5]): Non-toxic; Activity (Mus musculus [6]): Non-toxic; Activity (Mus musculus [7]): Non-toxic; Activity (Mus musculus [8]): Non-toxic; Activity (Mus musculus [9]): Non-toxic; LD50 at 168 h [10]: > 500 mg/kg; Activity (Mus musculus [14]): 33.75 g; Activity (Mus musculus [15]): 0.16 g; Activity (Mus musculus [16]): 0.3 g; Activity (Mus musculus [17]): 2.25 g; Activity (Mus musculus [18]): 0.24 g; Activity (Mus musculus [19]): 0.22 g |
| COc1cccc2c1C(=O)c1c(O)c3c(c(O)c1C2=O)C[C@@](O)(C(=O)CO)C[C@@H]3O[C@H]1C[C@H](N)[C@H](O)[C@H](C)O1 [DOXORUBICIN] |  |  |  |  |  |  | 0.817 | Activity (Mus musculus [4]): 0.046 g; Activity (Mus musculus [14]): 27.28 g; Activity (Mus musculus [15]): 0.15 g; Activity (Mus musculus [16]): 0.32 g; Activity (Mus musculus [17]): 2 g; Activity (Mus musculus [18]): 0.11 g; Activity (Mus musculus [19]): 0.19 g |
| CC1(C)N2Cc3[nH]c4ccccc4c3C[C@H]2C(=O)N1[C@@H](Cc1ccc(O)cc1)C(=O)OCc1ccccc1 | 0.49 | 0.12 | 0.69 | 4.44 | 18 | 8.35 | 1.046 | Activity (Mus musculus [4]): 0.056 g; Activity (Mus musculus [5]): Non-toxic; Activity (Mus musculus [6]): Non-toxic; Activity (Mus musculus [7]): Non-toxic; Activity (Mus musculus [8]): Non-toxic; Activity (Mus musculus [9]): Non-toxic; LD50 at 168 h [10]: > 500 mg/kg; Activity (Mus musculus [14]): 35.85 g; Activity (Mus musculus [15]): 0.16 g; Activity (Mus musculus [16]): 0.32 g; Activity (Mus musculus [17]): 2.35 g; Activity (Mus musculus [18]): 0.23 g; Activity (Mus musculus [19]): 0.23 g |

More lines, main results first:

| log K [1] | IC50 (A549) [µM] | IC50 (PC-3) [µM] | IC50 (MCF7) [µM] | IC50 (KB) [µM] | SMILES | IC50 [2] [µM] | Activity (CCRF S-180 [3]) [g] | further results |
| --- | --- | --- | --- | --- | --- | --- | --- | --- |
| 1.02 | 23.3 | 13.9 | 19.8 | 38.2 | CC1(C)N2Cc3[nH]c4ccccc4c3C[C@H]2C(=O)N1[C@@H](COCc1ccccc1)C(=O)OCc1ccccc1 | 42.3 | 1.793 |  |
| 1.05 | 33.6 | 35.4 | 37 | 40 | CC1(C)N2Cc3[nH]c4ccccc4c3C[C@H]2C(=O)N1[C@@H](CCC(=O)OCc1ccccc1)C(=O)OCc1ccccc1 | 37.9 | 1.578 |  |
| 0.25 | 38.4 | 10 | 20.4 | 42.1 | CC1(C)N2Cc3[nH]c4ccccc4c3C[C@H]2C(=O)N1[C@@H](CCC(N)=O)C(=O)OCc1ccccc1 | 40 | 1.696 |  |
| 0.87 | 8.34 | 4.24 | 4.61 | 32.9 | CC1(C)N2Cc3[nH]c4ccccc4c3C[C@H]2C(=O)N1[C@@H](CCCCNC(=O)OCc1ccccc1)C(=O)OCc1ccccc1 | 30.6 | 1.613 |  |
| 1.05 | 35.3 | 40.6 | 43 | 46.4 | CC1(C)N2Cc3[nH]c4ccccc4c3C[C@H]2C(=O)N1[C@@H](Cc1ccccc1)C(=O)OCc1ccccc1 | 41.1 | 1.6 |  |
| 0.92 | 30.6 | 7.06 | 14.7 | 41.1 | CC(C)C[C@@H](C(=O)OCc1ccccc1)N1C(=O)[C@@H]2Cc3c([nH]c4ccccc34)CN2C1(C)C | 32.5 | 2.05 |  |
| 0.16 | 39.6 | 17 | 20.2 | 43.5 | CC1(C)N2Cc3[nH]c4ccccc4c3C[C@H]2C(=O)N1[C@@H](CC(N)=O)C(=O)OCc1ccccc1 | 50.1 | 1.604 |  |

From ChEMBL document CHEMBL1157623, “Benzyl 1,2,3,5,11,11a-hexahydro-3,3-dimethyl-1-oxo-6H-imidazo[3',4':1,2]pyridin[3,4-b]indole-2-substituted acetates: One-pot-preparation, anti-tumor activity, docking toward DNA and 3D QSAR analysis” (Bioorg Med Chem, 2010)
